Results from different studies.
Compare with care: the assays were run in different laboratories.
CDK3: Cyclin-dependent kinase 3 (CDK3, Homo sapiens, UniProt Q00526)
CDK3 with cyclin E: Cyclin-dependent kinase 3, with cyclin E (CDK3, Homo sapiens, UniProt Q00526)

CCCCC(=O)Nc1ccc(-c2ccc3ncn(CCC)c(=O)c3c2)cn1
remaining binding (CDK3; binding, competition with immobilised ligand; 0.5 µM): 93%

C1=C/COCc2cc(ccc2OCCN2CCCC2)Nc2nccc(n2)-c2cccc(c2)COC/1
remaining signal (CDK3; cell-free assay; 0.1 µM): 100%

CC#CC(=O)N1CCC[C@H]1c1nc(-c2ccc(C(=O)Nc3ccccn3)cc2)c2c(N)nccn12
inhibition (CDK3; enzyme activity, inhibitor; 1 µM): 8%

N#Cc1ccc(NC(=O)Nc2ccccc2)cc1
remaining binding (CDK3; cell-free assay, competition with immobilised ligand; 25 µM): 98%

Cc1ccc(NC(=O)c2ccnc(C(F)(F)F)c2)cc1-c1cc(OCCO)nc(N2CCOCC2)c1
remaining binding (CDK3; binding, competition with immobilised ligand; 1 µM): 89%

CC(C)S(=O)(=O)c1ccc2nccc(Nc3ccc4sc(C5CCCC5)nc4c3)c2c1
activity vs control (CDK3 with cyclin E; enzyme activity, inhibitor; 1 µM): 96.5%

C[C@]1(O)CCCN(c2nc(Nc3ccc(S(=O)(=O)N[C@H]4CC[C@H](CN5CCN(c6ccc(C7CCC(=O)NC7=O)cc6F)CC5)CC4)cc3Cl)ncc2C(F)(F)F)C1 (some centres unmarked)
remaining binding (CDK3; binding, competition with immobilised ligand; 1 µM): 69%

C=CC(=O)N1CCC([C@@H]2CCNc3c(C(N)=O)c(-c4ccc(Oc5ccccc5)cc4)nn32)CC1
inhibition (CDK3; enzyme activity, inhibitor; 1 µM): 8%

CN1CCN(C(=O)c2ccc(NC(=O)Nc3ccc(N(C)c4ccnc(Nc5ccc(CS(C)(=O)=O)cc5)n4)cc3)cc2)CC1
remaining binding (CDK3; binding, competition with immobilised ligand; 1 µM): 100%

C[C@]1(O)CCCN(c2nc(Nc3ccc(S(=O)(=O)N[C@H]4CC[C@H](CN5CCN(c6ccc(C7CCC(=O)NC7=O)cc6F)CC5)CC4)cc3F)ncc2C(F)(F)F)C1 (some centres unmarked)
remaining binding (CDK3; binding, competition with immobilised ligand; 1 µM): 74%

COc1ccc2oc(-c3ccc4nc(N)oc4c3)c/c(=N\c3ccccc3NC(=O)CCN)c2c1
remaining binding (CDK3 with cyclin E; binding; 1 µM): 108%
